Activity calls are given as the source filed them. The calls are words filed in the database; no cut-off is given here.
Key:
[1] = AUC in rat at 10 mg/kg, po; type: ADME, organism-based; set-up: dose 10 mg/kg, route oral; conditions: plasma
Procedure, shortened: (§1)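 Single-dose pharmacokinetics: rats were dosed at 10 mg/kg, and monkeys and dogs at 3 mg/kg. Oral AUC, clearance, half-life and bioavailability were determined. All doses were given in 0.4% MC vehicle.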

[2] = Irreversible inhibition of hepatitis C virus NS5B polymerase; set-up: species or system Hepacivirus hominis
[3] = system: Hepatitis C virus; test: Antiviral activity against HCV by cell based replicon assay; type: functional, organism-based, Hepacivirus hominis
[4] = system: Hepacivirus hominis; test: Binding affinity to hepatitis C virus NS5B polymerase assessed as covalent bonding with cysteine-366 residue by mass spectroscopy analysis
[5] = system: Plasma; test: Metabolic stability in dog plasma up to 3 hrs; type: ADME, cell-free, Canis lupus familiaris
[6] = system: Salmonella typhimurium; test: Mutagenic activity in Salmonella typhimurium by mini-AMES test in absence of S9 fraction; type: toxicity, organism-based; conditions: salmonella enterica subsp. enterica serovar typhimurium
[7] = Oral bioavailability in monkey at 3 mg/kg; type: ADME, organism-based, Macaca mulatta; conditions: rhesus monkey, in vivo; procedure, shortened: as §1
[8] = molecular target: T1, Lupus La protein (Homo sapiens, UniProt P05455); test: Binding affinity to human La antigen by NMR based ALARM assay; type: ADME
T1 sequence (P05455 whole entry): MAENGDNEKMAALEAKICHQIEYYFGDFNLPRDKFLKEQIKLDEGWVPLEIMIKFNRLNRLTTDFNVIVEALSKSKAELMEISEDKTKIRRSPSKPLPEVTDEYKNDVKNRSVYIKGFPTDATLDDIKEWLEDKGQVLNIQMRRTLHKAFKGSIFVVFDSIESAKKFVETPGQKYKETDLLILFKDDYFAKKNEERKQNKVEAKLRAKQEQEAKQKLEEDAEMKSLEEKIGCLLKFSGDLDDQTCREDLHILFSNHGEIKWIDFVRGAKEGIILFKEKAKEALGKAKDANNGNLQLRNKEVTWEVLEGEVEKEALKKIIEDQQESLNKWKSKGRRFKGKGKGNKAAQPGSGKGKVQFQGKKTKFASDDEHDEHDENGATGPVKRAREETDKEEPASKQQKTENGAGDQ
Procedure, shortened: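 NMR-based ALARM assay. The compound was incubated with human La antigen, and NMR was used to monitor reaction with the antigen's reactive thiols.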

[9] = system: Plasma; test: Metabolic stability in monkey plasma up to 3 hrs; type: ADME, cell-free, Macaca mulatta; conditions: rhesus monkey
[10] = molecular target: Cytochrome P450 3A4 (Homo sapiens, UniProt P08684); test: Inhibition of CYP3A4 up to 30 uM; type: ADME
Cytochrome P450 3A4, sequence (P08684 whole entry): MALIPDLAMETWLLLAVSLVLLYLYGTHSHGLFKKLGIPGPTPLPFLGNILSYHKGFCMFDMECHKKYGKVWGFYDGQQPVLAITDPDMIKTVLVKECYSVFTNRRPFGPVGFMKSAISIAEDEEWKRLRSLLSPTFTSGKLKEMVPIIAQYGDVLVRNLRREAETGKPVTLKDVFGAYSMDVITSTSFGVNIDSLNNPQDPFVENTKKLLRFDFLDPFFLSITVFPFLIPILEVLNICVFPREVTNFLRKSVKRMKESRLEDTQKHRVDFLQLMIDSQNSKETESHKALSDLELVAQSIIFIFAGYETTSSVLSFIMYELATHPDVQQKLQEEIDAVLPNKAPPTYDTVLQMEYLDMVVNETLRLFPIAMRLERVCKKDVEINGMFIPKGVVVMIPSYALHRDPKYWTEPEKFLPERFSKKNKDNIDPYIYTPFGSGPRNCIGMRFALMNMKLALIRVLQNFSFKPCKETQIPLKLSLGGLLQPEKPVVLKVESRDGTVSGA

[11] = Clearance in monkey at 3 mg/kg; type: ADME, organism-based, Macaca mulatta; set-up: dose 3 mg/kg; conditions: rhesus monkey, in vivo; procedure, shortened: as §1
[12] = Half life in dog at 3 mg/kg, iv; type: ADME, organism-based, Canis lupus familiaris; set-up: dose 3 mg/kg, route intravenous; conditions: in vivo; procedure, shortened: as §1
[13] = Oral bioavailability in dog at 3 mg/kg; type: ADME, organism-based, Canis lupus familiaris; conditions: in vivo; procedure, shortened: as §1
[14] = system: Plasma; test: Metabolic stability in human plasma up to 3 hrs; type: ADME, cell-free
[15] = Mutagenic activity in micronuclei assessed as induction of chromosomal damage
[16] = system: Plasma; test: Metabolic stability in rat plasma up to 3 hrs; type: ADME, cell-free
[17] = AUC in monkey at 3 mg/kg, po; type: ADME, organism-based, Macaca mulatta; set-up: dose 3 mg/kg, route oral; conditions: rhesus monkey, plasma; procedure, shortened: as §1
[18] = molecular target: Cytochrome P450 2D6 (Homo sapiens, UniProt P10635); test: Inhibition of CYP2D6 up to 30 uM; type: ADME
Cytochrome P450 2D6, sequence (P10635 whole entry): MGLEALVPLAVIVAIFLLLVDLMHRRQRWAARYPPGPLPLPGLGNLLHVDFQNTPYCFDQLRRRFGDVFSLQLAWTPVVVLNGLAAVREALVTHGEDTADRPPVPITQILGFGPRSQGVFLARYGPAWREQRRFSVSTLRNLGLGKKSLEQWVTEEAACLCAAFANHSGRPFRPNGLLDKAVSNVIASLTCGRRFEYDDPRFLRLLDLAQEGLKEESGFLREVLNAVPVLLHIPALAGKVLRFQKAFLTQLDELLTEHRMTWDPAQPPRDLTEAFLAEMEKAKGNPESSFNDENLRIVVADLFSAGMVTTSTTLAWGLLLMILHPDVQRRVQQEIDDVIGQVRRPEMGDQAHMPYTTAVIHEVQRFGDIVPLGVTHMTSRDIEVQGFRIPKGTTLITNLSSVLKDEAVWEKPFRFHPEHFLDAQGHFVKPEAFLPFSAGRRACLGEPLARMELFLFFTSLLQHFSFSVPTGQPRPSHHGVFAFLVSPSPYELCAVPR

[19] = Half life in rat at 10 mg/kg, iv; type: ADME, organism-based; set-up: dose 10 mg/kg, route intravenous; conditions: in vivo; procedure, shortened: as §1
[20] = Induction of cytochrome P450 activity at 10 uM; type: ADME
[21] = molecular target: Cytochrome P450 2C9 (Homo sapiens, UniProt P11712); test: Inhibition of CYP2C9 up to 30 uM; type: ADME
Cytochrome P450 2C9, sequence (P11712 whole entry): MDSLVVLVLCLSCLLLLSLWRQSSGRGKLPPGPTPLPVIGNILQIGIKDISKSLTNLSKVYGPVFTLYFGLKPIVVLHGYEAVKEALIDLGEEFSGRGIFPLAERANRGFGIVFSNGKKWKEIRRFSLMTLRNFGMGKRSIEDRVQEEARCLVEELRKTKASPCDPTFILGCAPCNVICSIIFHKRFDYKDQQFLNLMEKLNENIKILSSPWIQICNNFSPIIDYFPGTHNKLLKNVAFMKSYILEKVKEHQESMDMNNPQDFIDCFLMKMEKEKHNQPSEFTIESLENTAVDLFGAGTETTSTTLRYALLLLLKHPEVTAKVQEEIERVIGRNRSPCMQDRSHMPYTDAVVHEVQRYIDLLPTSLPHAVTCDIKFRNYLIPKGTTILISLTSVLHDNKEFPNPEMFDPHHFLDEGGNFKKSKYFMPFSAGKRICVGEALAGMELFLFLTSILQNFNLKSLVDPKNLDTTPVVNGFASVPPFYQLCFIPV

[22] = Clearance in dog at 3 mg/kg; type: ADME, organism-based, Canis lupus familiaris; set-up: dose 3 mg/kg; conditions: in vivo; procedure, shortened: as §1
[23] = Drug level in rat liver at 10 mg/kg, iv after 6 hrs; type: ADME, organism-based; set-up: dose 10 mg/kg, route intravenous; conditions: read-out: Drug uptake
[24] = AUC in dog at 3 mg/kg, po; type: ADME, organism-based, Canis lupus familiaris; set-up: dose 3 mg/kg, route oral; conditions: plasma; procedure, shortened: as §1
[25] = Clearance in rat at 10 mg/kg; type: ADME, organism-based; set-up: dose 10 mg/kg; conditions: in vivo; procedure, shortened: as §1
[26] = Oral bioavailability in rat at 10 mg/kg; type: ADME, organism-based; conditions: in vivo; procedure, shortened: as §1
[27] = Half life in monkey at 3 mg/kg, iv; type: ADME, organism-based, Macaca mulatta; set-up: dose 3 mg/kg, route intravenous; conditions: rhesus monkey, in vivo; procedure, shortened: as §1
[28] = system: Salmonella typhimurium; test: Mutagenic activity in Salmonella typhimurium by mini-AMES test in presence of S9 fraction; type: toxicity, organism-based; conditions: salmonella enterica subsp. enterica serovar typhimurium

Cc1ccc2c(c1)c(-c1ccc[nH]c1=O)c(C(=O)O)n2Cc1cc([N+](=O)[O-])ccc1F
AUC [1]: 0.14 µM·h | IC50 [2]: 3 nM | EC50 [3]: 1 nM

Cc1ccc2c(c1)c(-c1ccc(C)[nH]c1=O)c(C(=O)NS(C)(=O)=O)n2Cc1cc([N+](=O)[O-])ccc1F
IC50 [2]: 6 nM | EC50 [3]: 8 nM

Cc1ccc2c(c1)c(-c1ccc[nH]c1=O)c(C(=O)NS(=O)(=O)C1CC1)n2Cc1cc(C(N)=O)ccc1F
IC50 [2]: 4 nM | EC50 [3]: 140 nM

Cc1ccc2c(c1)c(-c1ccc[nH]c1=O)c(C(=O)NS(=O)(=O)C1CC1)n2Cc1ccccc1F
IC50 [2]: 5 nM | EC50 [3]: 50 nM

Cc1ccc2c(c1)c(-c1ccc[nH]c1=O)c(C(=O)NS(=O)(=O)C1CC1)n2Cc1cc(S(C)(=O)=O)ccc1F
IC50 [2]: 6 nM | EC50 [3]: 580 nM

Cc1ccc2c(c1)c(-c1ccc(C)[nH]c1=O)c(C(=O)NS(=O)(=O)C1CC1)n2Cc1cc([N+](=O)[O-])ccc1F
IC50 [2]: 12 nM | EC50 [3]: 9 nM

Cc1ccc2c(c1)c(-c1ccc[nH]c1=O)c(C(=O)NS(=O)(=O)C1CC1)n2Cc1ccnc(N)c1
IC50 [2]: 6 nM | EC50 [3]: 500 nM

Cc1cc2c(-c3ccc[nH]c3=O)c(C(=O)NS(=O)(=O)C3CC3)n(Cc3cc([N+](=O)[O-])ccc3F)c2cc1F
AUC [1]: 0.35 µM·h | IC50 [2]: 7 nM | EC50 [3]: 4 nM

Nc1cc(Cn2c(C(=O)O)c(-c3ccc[nH]c3=O)c3cc(Cl)ccc32)ccn1
IC50 [2]: 53 nM

CCc1ccc2c(c1)c(-c1ccc[nH]c1=O)c(C(=O)NS(=O)(=O)C1CC1)n2Cc1cc(S(C)(=O)=O)c(Cl)cc1F
IC50 [2]: 2 nM | EC50 [3]: 60 nM

Cc1ccc2c(c1)c(-c1ccc[nH]c1=O)c(C(=O)NS(=O)(=O)C1CC1)n2Cc1cc([N+](=O)[O-])ccc1Cl
IC50 [2]: 7 nM | EC50 [3]: 16 nM

Cc1ccc2c(c1)c(-c1ccc[nH]c1=O)c(C(=O)NS(=O)(=O)C1CC1)n2Cc1c(F)c(F)cc(S(C)(=O)=O)c1F
IC50 [2]: 14 nM | EC50 [3]: 270 nM

Cc1ccc2c(c1)c(-c1ccc[nH]c1=O)c(C(=O)NS(=O)(=O)C1CC1)n2Cc1cc([S+]([O-])C(F)(F)F)ccc1Cl (centres undefined)
IC50 [2]: 14 nM | EC50 [3]: 3400 nM

Cc1ccc2c(c1)c(-c1ccc[nH]c1=O)c(C(=O)NS(=O)(=O)C1CC1)n2Cc1cc(S(N)(=O)=O)ccc1F
IC50 [2]: 5 nM | EC50 [3]: 550 nM

Cc1ccc2c(c1)c(-c1ccc[nH]c1=O)c(C(=O)NS(=O)(=O)C1CC1)n2Cc1cc(F)ccc1F
IC50 [2]: 6 nM

O=C(NS(=O)(=O)C1CC1)c1c(-c2ccc[nH]c2=O)c2cc(F)ccc2n1Cc1cc([N+](=O)[O-])ccc1F
IC50 [2]: 5 nM | EC50 [3]: 6 nM

Cc1ccc2c(c1)c(-c1ccc[nH]c1=O)c(C(=O)NS(C)(=O)=O)n2Cc1cc([N+](=O)[O-])ccc1F
AUC [1]: 0.19 µM·h | Activity [4]: Active | IC50 [2]: 6 nM | EC50 [3]: 1 nM

Cc1ccc2c(c1)c(-c1ccc[nH]c1=O)c(C(=O)NS(=O)(=O)C1CC1)n2Cc1cccc(C)c1F
IC50 [2]: 4 nM | EC50 [3]: 380 nM

Cc1ccc2c(c1)c(-c1ccc[nH]c1=O)c(C(=O)NS(=O)(=O)C1CC1)n2Cc1c(F)c(F)cc(C(N)=O)c1F
IC50 [2]: 14 nM | EC50 [3]: 3300 nM

O=C(NS(=O)(=O)C1CC1)c1c(-c2ccc[nH]c2=O)c2cc(C(F)(F)F)ccc2n1Cc1cc([N+](=O)[O-])ccc1F
IC50 [2]: 4 nM | EC50 [3]: 2 nM

Cc1ccc2c(c1)c(-c1ccc[nH]c1=O)c(C(=O)NS(=O)(=O)C1CC1)n2Cc1cc(C#N)ccc1F
IC50 [2]: 9 nM | EC50 [3]: 220 nM

O=C(NS(=O)(=O)C1CC1)c1c(-c2ccc[nH]c2=O)c2ccccc2n1Cc1cc([N+](=O)[O-])ccc1F
IC50 [2]: 4 nM | EC50 [3]: 6 nM

Cc1ccc2c(c1)c(-c1ccc[nH]c1=O)c(C(=O)NS(=O)(=O)C(C)C)n2Cc1cc([N+](=O)[O-])ccc1F
IC50 [2]: 4 nM | EC50 [3]: 3 nM

Cc1ccc2c(c1)c(-c1ccc[nH]c1=O)c(C(=O)NS(=O)(=O)C1CC1)n2Cc1cc([N+](=O)[O-])ccc1F
AUC [1]: 0.01 µM·h | IC50 [2]: 6 nM | EC50 [3]: 1 nM

Cc1ccc2c(c1)c(-c1ccc[nH]c1=O)c(C(=O)NS(=O)(=O)C1CC1)n2Cc1cc(S(C)(=O)=O)cc(C#N)c1F
IC50 [2]: 3 nM | EC50 [3]: 5 nM

CCc1ccc2c(c1)c(-c1ccc[nH]c1=O)c(C(=O)O)n2Cc1cc([N+](=O)[O-])ccc1F
Stability [5]: Stable | Activity [6]: Non-toxic | AUC [1]: 18 µM·h | bioavailability [7]: 30% | Activity [8]: Not Active | Stability [9]: Stable | inhibition (INH) [10]: Not Active | clearance [11]: 10 mL/min/kg | half-life [12]: 1.2 h | bioavailability [13]: 95% | Stability [14]: Stable | IC50 [2]: 5 nM | Activity [15]: Non-toxic | EC50 [3]: 1 nM | Stability [16]: Stable | AUC [17]: 3.4 µM·h | inhibition (INH) [18]: Not Active | half-life [19]: 8.2 h | Activity [20]: Not Active | inhibition (INH) [21]: Not Active | clearance [22]: 10 mL/min/kg | concentration at 6 h [23]: 460 nM | AUC [24]: 11 µM·h | clearance [25]: 8 mL/min/kg | bioavailability [26]: 37% | half-life [27]: 1.3 h | Activity [28]: Non-toxic

Cc1ccc2c(c1)c(-c1ccc(C)[nH]c1=O)c(C(=O)O)n2Cc1cc([N+](=O)[O-])ccc1F
IC50 [2]: 13 nM | EC50 [3]: 30 nM

CCc1ccc2c(c1)c(-c1ccc[nH]c1=O)c(C(=O)NS(=O)(=O)C1CC1)n2Cc1cc(S(C)(=O)=O)c(C#N)cc1F
IC50 [2]: 3 nM | EC50 [3]: 3 nM

CC(C)(C)c1ccc2c(c1)c(-c1ccc[nH]c1=O)c(C(=O)NS(=O)(=O)C1CC1)n2Cc1cc([N+](=O)[O-])ccc1F
IC50 [2]: 6 nM | EC50 [3]: 10 nM

CCc1ccc2c(c1)c(-c1ccc[nH]c1=O)c(C(=O)NS(=O)(=O)C1CC1)n2Cc1cc([N+](=O)[O-])ccc1F
Activity [6]: Non-toxic | AUC [1]: 0.17 µM·h | Activity [8]: Not Active | IC50 [2]: 4 nM | Activity [15]: Non-toxic | EC50 [3]: 1 nM | Activity [28]: Non-toxic

Cc1ccc2c(c1)c(-c1ccc[nH]c1=O)c(C(=O)N[S+]([O-])C(C)C)n2Cc1cc([N+](=O)[O-])ccc1F (centres undefined)
IC50 [2]: 7 nM | EC50 [3]: 2 nM

Cc1ccc2c(c1)c(-c1ccc[nH]c1=O)c(C(=O)NS(=O)(=O)N(C)C)n2Cc1cc([N+](=O)[O-])ccc1F
IC50 [2]: 5 nM | EC50 [3]: 0.5 nM

CCc1ccc2c(c1)c(-c1ccc[nH]c1=O)c(C(=O)NS(=O)(=O)C1CC1)n2Cc1cc(S(N)(=O)=O)c(Cl)cc1Cl
IC50 [2]: 6 nM | EC50 [3]: 1400 nM

Cc1ccc2c(c1)c(-c1ccc[nH]c1=O)c(C(=O)NS(=O)(=O)C1CC1)n2Cc1cc(S(=O)(=O)C(F)(F)F)ccc1Cl
IC50 [2]: 46 nM | EC50 [3]: 900 nM

O=C(NS(=O)(=O)C1CC1)c1c(-c2ccc[nH]c2=O)c2cc(Cl)ccc2n1Cc1cc([N+](=O)[O-])ccc1F
AUC [1]: 0.3 µM·h | IC50 [2]: 6 nM | EC50 [3]: 5 nM

From ChEMBL document CHEMBL2040828 (J Med Chem, 2012)
